In ChEMBL document CHEMBL1208666, “Novel 6,8-dibromo-4(3H)quinazolinone derivatives of anti-bacterial and anti-fungal activities” (2010):
≈ marks a conversion by molar mass, not a printed value. Calls of active or inactive are those of the source. No cut-off for these calls is given here.

Tests used:
[1] = system: Escherichia coli; assay: Antibacterial activity against Escherichia coli O157 at 100 ug/ml after 24 hrs by paper disc diffusion technique; type: functional; conditions: O157, 24 h, read-out: IZ
[2] = system: Escherichia coli; assay: Antibacterial activity against Escherichia coli O157 after 24 hrs by agar streak dilution method; type: functional; conditions: O157, 24 h
[3] = system: Salmonella typhimurium; assay: Antibacterial activity against Salmonella Typhimurium at 100 ug/ml after 24 hrs by paper disc diffusion technique; type: functional, Salmonella enterica subsp. enterica serovar Typhimurium; conditions: Salmonella enterica, read-out: IZ
Summary of the method: (§1)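 Paper disc diffusion on Mueller Hinton agar, autoclaved at 120 °C for 30 min. Medium at 40–50 °C was seeded at 1 ml/100 ml with a 10^5 cfu/ml suspension matched to 0.9 McFarland. It was poured 3–4 mm deep, and discs with compound in DMSO were laid on it. Plates were pre-incubated 1 h at room temperature, then 37 °C for 24 h. The inhibition zone was measured.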

[4] = system: Salmonella typhimurium; assay: Antibacterial activity against Salmonella Typhimurium after 24 hrs by agar streak dilution method; type: functional, Salmonella enterica subsp. enterica serovar Typhimurium; conditions: Salmonella enterica
Summary of the method: (§2)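 Agar streak dilution on Mueller Hinton agar. Compound stock in DMSO was added in graded amounts to molten sterile agar at 40–50 °C. This was poured 3–4 mm deep and left to solidify. Bacterial suspension of about 10^5 cfu/ml was applied to the serially diluted plates. Plates were incubated at 37 °C for 24 h to read the MIC. Strains were food-poisoning isolates from animal byproducts.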

[5] = system: Listeria monocytogenes; assay: Antibacterial activity against Listeria monocytogenes at 100 ug/ml after 24 hrs by paper disc diffusion technique; type: functional; conditions: read-out: IZ; summary of the method: as §1
[6] = system: Listeria monocytogenes; assay: Antibacterial activity against Listeria monocytogenes after 24 hrs by agar streak dilution method; type: functional; summary of the method: as §2
[7] = system: Staphylococcus aureus; assay: Antibacterial activity against Staphylococcus aureus at 100 ug/ml after 24 hrs by paper disc diffusion technique; type: functional; conditions: read-out: IZ; summary of the method: as §1
[8] = system: Staphylococcus aureus; assay: Antibacterial activity against Staphylococcus aureus after 24 hrs by agar streak dilution method; type: functional; summary of the method: as §2
[9] = system: Pseudomonas aeruginosa; assay: Antibacterial activity against Pseudomonas aeruginosa at 100 ug/ml after 24 hrs by paper disc diffusion technique; type: functional; conditions: read-out: IZ; summary of the method: as §1
[10] = system: Pseudomonas aeruginosa; assay: Antibacterial activity against Pseudomonas aeruginosa after 24 hrs by agar streak dilution method; type: functional; summary of the method: as §2
[11] = system: Bacillus cereus; assay: Antibacterial activity against Bacillus cereus at 100 ug/ml after 24 hrs by paper disc diffusion technique; type: functional; conditions: read-out: IZ; summary of the method: as §1
[12] = system: Bacillus cereus; assay: Antibacterial activity against Bacillus cereus after 24 hrs by agar streak dilution method; type: functional; summary of the method: as §2
[13] = system: Candida albicans; assay: Antifungal activity against Candida albicans at 100 ug/ml after 48 hrs by paper disc diffusion technique; type: functional; conditions: for zone of inhibition at 100 µg/mL: read-out: IZ
Summary of the method: (§3)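 Paper disc diffusion on Sabouraud dextrose agar, autoclaved at 120 °C for 30 min. Medium at 40–50 °C was seeded at 1 ml/100 ml with a 10^5 cfu/ml fungal suspension matched to 0.9 McFarland. It was poured 3–4 mm deep, and compound discs in DMSO were applied. Plates were pre-incubated 1 h at room temperature, then 28 °C for 48 h. The inhibition zone was recorded.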

[14] = system: Aspergillus flavus; assay: Antifungal activity against Aspergillus flavus at 100 ug/ml after 48 hrs by paper disc diffusion technique; type: functional; conditions: for zone of inhibition at 100 µg/mL: read-out: IZ; summary of the method: as §3
[15] = system: Aspergillus flavus; assay: Antifungal activity against Aspergillus flavus after 48 hrs by agar streak dilution method; type: functional
Summary of the method: (§4)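 Fungal MIC by agar streak dilution on Sabouraud dextrose agar. Compound stock in DMSO was added in graded amounts to molten sterile medium at 40–50 °C. This was poured 3–4 mm deep and left to solidify. Fungal suspension of about 10^5 cfu/ml was applied to the serially diluted plates. Plates were incubated at 37 °C for 48 h.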

[16] = system: Candida albicans; assay: Antifungal activity against Candida albicans after 48 hrs by agar streak dilution method; type: functional; summary of the method: as §4

| Compound | zone of inhibition at 100 µg/mL [1] [mm] | MIC [2] [µg/mL] | zone of inhibition at 100 µg/mL [3] [mm] | MIC [4] [µg/mL] | zone of inhibition at 100 µg/mL [5] [mm] | MIC [6] [µg/mL] | zone of inhibition at 100 µg/mL [7] [mm] | MIC [8] [µg/mL] | zone of inhibition at 100 µg/mL [9] [mm] | MIC [10] [µg/mL] | zone of inhibition at 100 µg/mL [11] [mm] | MIC [12] [µg/mL] | inhibition zone (IZ) [13] | zone of inhibition at 100 µg/mL [14] [mm] | MIC [15] [µg/mL] | inhibition zone (IZ) [14] | zone of inhibition at 100 µg/mL [13] [mm] | MIC [16] [µg/mL] |
| --- | --- | --- | --- | --- | --- | --- | --- | --- | --- | --- | --- | --- | --- | --- | --- | --- | --- | --- |
| O=C(N/N=C/c1ccccc1)c1ccc(-n2c(-c3ccccc3)nc3c(Br)cc(Br)cc3c2=O)cc1 | 11 | 45 (≈ 74.7 µM) | 10 | > 50 | 13 | 35 (≈ 58.1 µM) | 12 | 25 (≈ 41.5 µM) | 12 | 50 (≈ 83 µM) | 12 | 30 (≈ 49.8 µM) | inactive | 10 | 25 (≈ 41.5 µM) | – | – | – |
| Cc1ccc(/C=N/NC(=O)c2ccc(-n3c(-c4ccccc4)nc4c(Br)cc(Br)cc4c3=O)cc2)cc1 | 11 | 40 (≈ 64.9 µM) | 15 | 5 (≈ 8.11 µM) | 13 | 30 (≈ 48.7 µM) | 12 | 25 (≈ 40.6 µM) | 15 | 2.5 (≈ 4.06 µM) | 11 | 35 (≈ 56.8 µM) | inactive | 12 | 20 (≈ 32.5 µM) | – | – | – |
| O=C(N/N=C/c1ccc(Cl)cc1)c1ccc(-n2c(-c3ccccc3)nc3c(Br)cc(Br)cc3c2=O)cc1 | 12 | 20 (≈ 31.4 µM) | 10 | > 50 | 14 | 30 (≈ 47.1 µM) | 12 | 25 (≈ 39.3 µM) | 12 | 20 (≈ 31.4 µM) | 16 | 5.5 (≈ 8.64 µM) | inactive | 16 | 12.5 (≈ 19.6 µM) | – | – | – |
| O=C(NN1C(=O)CSC1c1ccccc1O)c1ccc(-n2c(-c3ccccc3)nc3c(Br)cc(Br)cc3c2=O)cc1 (stereo not drawn) | 13 | 30 (≈ 43.3 µM) | 12 | 50 (≈ 72.2 µM) | 15 | 15 (≈ 21.7 µM) | 11 | 45 (≈ 65 µM) | 12 | 35 (≈ 50.5 µM) | 9 | > 50 | inactive | – | – | inactive | – | – |
| OC(Cn1cncn1)(Cn1cncn1)c1ccc(F)cc1F [FLUCONAZOLE] | – | – | – | – | – | – | – | – | – | – | – | – | – | 22 | 0.78 (≈ 2.55 µM) | – | 18 | 1.56 (≈ 5.09 µM) |
| O=C1CC(=O)N(C(=O)c2ccc(-n3c(-c4ccccc4)nc4c(Br)cc(Br)cc4c3=O)cc2)N1 | – | – | 12 | 50 (≈ 85.9 µM) | 10 | > 50 | 9 | > 50 | 11 | > 50 | 10 | > 50 | inactive | 18 | 1.9 (≈ 3.26 µM) | – | – | – |
| O=C(O)c1cn(C2CC2)c2cc(N3CCNCC3)c(F)cc2c1=O [CIPROFLOXACIN] | 18 | – | 20 | 0.39 (≈ 1.18 µM) | 17 | 1.56 (≈ 4.71 µM) | 18 | 1.56 (≈ 4.71 µM) | 19 | 0.78 (≈ 2.35 µM) | 20 | 0.39 (≈ 1.18 µM) | – | – | – | – | – | – |
| O=C(NN1C(=O)CCC1=O)c1ccc(-n2c(-c3ccccc3)nc3c(Br)cc(Br)cc3c2=O)cc1 | 9 | > 50 | 18 | 1.7 (≈ 2.85 µM) | 12 | 50 (≈ 83.9 µM) | 9 | > 50 | 11 | > 50 | 9 | > 50 | inactive | 17 | 3.5 (≈ 5.87 µM) | – | – | – |
| O=C(NN1C(=O)CSC1c1ccccc1)c1ccc(-n2c(-c3ccccc3)nc3c(Br)cc(Br)cc3c2=O)cc1 (stereo not drawn) | 10 | > 50 | 16 | 4.1 (≈ 6.06 µM) | 13 | 32 (≈ 47.3 µM) | 12 | 25 (≈ 37 µM) | 12 | 35 (≈ 51.7 µM) | 9 | 50 (≈ 73.9 µM) | inactive | – | – | inactive | – | – |
| Cc1cc(C)n(C(=O)c2ccc(-n3c(-c4ccccc4)nc4c(Br)cc(Br)cc4c3=O)cc2)n1 | – | – | 14 | 20 (≈ 34.6 µM) | 15 | 12.5 (≈ 21.6 µM) | 10 | 50 (≈ 86.5 µM) | 12 | 30 (≈ 51.9 µM) | 13 | 25 (≈ 43.2 µM) | – | – | – | inactive | 9 | 50 (≈ 86.5 µM) |
| COc1ccc(/C=N/NC(=O)c2ccc(-n3c(-c4ccccc4)nc4c(Br)cc(Br)cc4c3=O)cc2)cc1 | 8 | > 50 | 10 | > 50 | 12 | 50 (≈ 79.1 µM) | 11 | 50 (≈ 79.1 µM) | 11 | > 50 | 13 | 35.5 (≈ 56.1 µM) | inactive | 11 | 25 (≈ 39.5 µM) | – | – | – |
| CC1=NN(C(=O)c2ccc(-n3c(-c4ccccc4)nc4c(Br)cc(Br)cc4c3=O)cc2)C(=O)C1 | – | – | 14 | 30 (≈ 51.7 µM) | 16 | 6 (≈ 10.3 µM) | 11 | 40 (≈ 68.9 µM) | 12 | 50 (≈ 86.2 µM) | 11 | > 50 | – | 20 | 2.5 (≈ 4.31 µM) | – | 9 | 50 (≈ 86.2 µM) |
| CC(=O)NNC(=O)c1ccc(-n2c(-c3ccccc3)nc3c(Br)cc(Br)cc3c2=O)cc1 | 9 | > 50 | 14 | 30 (≈ 53.9 µM) | 14 | 35 (≈ 62.9 µM) | 11 | 40 (≈ 71.9 µM) | 13 | 25 (≈ 44.9 µM) | 9 | > 50 | inactive | 22 | 1.2 (≈ 2.16 µM) | – | – | – |
| O=C(N/N=C/c1ccccc1O)c1ccc(-n2c(-c3ccccc3)nc3c(Br)cc(Br)cc3c2=O)cc1 | 10 | 50 (≈ 80.9 µM) | 13 | 30 (≈ 48.5 µM) | 11 | 50 (≈ 80.9 µM) | 15 | 12.5 (≈ 20.2 µM) | 11 | > 50 | 13 | 25.5 (≈ 41.2 µM) | inactive | 15 | 10.5 (≈ 17 µM) | – | – | – |
| CCOC(=O)c1ccc(-n2c(-c3ccccc3)nc3c(Br)cc(Br)cc3c2=O)cc1 | 11 | 50 (≈ 94.7 µM) | 16 | 3.12 (≈ 5.92 µM) | 14 | 25 (≈ 47.3 µM) | 17 | 1.56 (≈ 2.95 µM) | 12 | 50 (≈ 94.7 µM) | 9 | 50 (≈ 94.7 µM) | inactive | 10 | 25 (≈ 47.3 µM) | – | – | – |
| NNC(=O)c1ccc(-n2c(-c3ccccc3)nc3c(Br)cc(Br)cc3c2=O)cc1 | 10 | > 50 | 11 | 50 (≈ 97.2 µM) | 11 | 50 (≈ 97.2 µM) | 10 | > 50 | 13 | 25 (≈ 48.6 µM) | 12 | 25 (≈ 48.6 µM) | inactive | 15 | 18.5 (≈ 36 µM) | – | – | – |
